# Screening data: PubChem, Johns Hopkins Ion Channel Center
# Hits are enriched below; roughly 3.5% of the tested compounds scored in any of these assays.
# MrgX1 allo act – human MrgX1 positive allosteric modulation, primary screen | Q96LB2 | MrgX1-HEK293, Fluo-4 calcium flux, FDSS; stronger effect = higher value | B-score at 10 µM | 0.63% of 310,000 active | AID 588675;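 active = plate-corrected calcium response at least 3 library SD above typical, normal starting fluorescence, not activating the receptor alone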;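 also: compound read alongside a low EC10 to EC30 dose of BAM8-22 agonist; peak minus trough fluorescence over baseline measured at the second addition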
# Target sequence (Q96LB2 whole entry, looked up): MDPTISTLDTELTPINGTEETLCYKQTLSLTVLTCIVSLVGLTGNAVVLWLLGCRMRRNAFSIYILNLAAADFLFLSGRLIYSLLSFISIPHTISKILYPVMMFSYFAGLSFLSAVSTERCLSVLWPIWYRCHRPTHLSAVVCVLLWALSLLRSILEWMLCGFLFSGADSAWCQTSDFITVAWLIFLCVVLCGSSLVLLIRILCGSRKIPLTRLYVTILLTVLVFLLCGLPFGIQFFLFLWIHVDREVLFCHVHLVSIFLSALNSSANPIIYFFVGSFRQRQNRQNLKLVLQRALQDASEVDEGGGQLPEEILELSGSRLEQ
# RGS4 inh – human RGS4 inhibition. HEK293 M3R/RGS4 inducible, Fluo-4 calcium flux; stronger effect = higher value; triggered by carbachol at its EC20. B-score at 10 µM. P49798. 0.45% of 310,000 active. AID 463165;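 active = B-score, a plate-corrected calcium signal, over three deviations above library mean, with baseline fluorescence within five deviations of library mean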;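 also: RGS4 expression induced by doxycycline in cells with stable M3 receptor; B-score is computed from the integrated fluorescence ratio over baseline after carbachol; higher B-score means a larger calcium signal and so more RGS4 inhibition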
# Target sequence (P49798 whole entry, looked up): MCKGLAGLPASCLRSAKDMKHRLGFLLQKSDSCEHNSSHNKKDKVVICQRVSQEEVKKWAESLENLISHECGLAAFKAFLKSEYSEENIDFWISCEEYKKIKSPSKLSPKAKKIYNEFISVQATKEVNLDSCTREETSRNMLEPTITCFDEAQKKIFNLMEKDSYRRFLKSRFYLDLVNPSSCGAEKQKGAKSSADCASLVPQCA
# RGS4 act – potentiators or activators of RGS4; HEK293 M3R/inducible RGS4, carbachol calcium flux Fluo4; stronger effect = lower value; B-score at 10 µM; 0.92% of 310,000 active; AID 463111;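 active = B-score of the integrated calcium signal more than 4 SD below the library mean, with starting fluorescence not abnormally high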;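 also: negative B-score means reduced calcium response which marks RGS4 activation or potentiation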
#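 test system = HEK293 cells with stable M3R and inducible RGS4 | schedule = recording 10 s baseline at 1 Hz, 100 s post-agonist | technique = Fluo4-AM (2 µM) calcium-flux fluorescence, kinetic read | measure = Agonist-evoked peak-minus-minimum fluorescence over baseline, integrated ratio, B score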
# MrgX1 antag – antagonists of human MrgX1 receptor | Q96LB2 | MRGX1-HEK293 calcium flux, Fluo-4, BAM8-22 antagonism; stronger effect = lower value | B-score at 10 µM | 1.3% of 310,000 active | AID 588676;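 active = calcium-response B-score plate-corrected more than 3 library SD below zero, starting fluorescence within 5 deviations, no agonist response on first addition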;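 also: peak minus trough fluorescence over baseline after final BAM8-22 challenge near maximal dose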
# MrgX1 ag – agonists of human MrgX1 receptor | MrgX1-HEK293 cells, Fluo-4 calcium fluorescence, agonist mode; stronger effect = higher value | B-score at 10 µM | 0.44% of 310,000 active;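 active = calcium response B-score plate-corrected fluorescence ratio at least 3 library SD, with starting fluorescence B-score inside 5 SD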
#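 Assay system: stable human MrgX1 HEK293 cell line. Quantity: 15,000 cells per well. Schedule: cells plated overnight, dye loaded 0.5 h 37 °C, 0.5 h room temperature. Detection: Fluo-4 NW calcium-flux fluorescence, kinetic read. Read-out basis: peak-minus-minimum fluorescence over baseline, converted to B scores. Control set: positive and negative control wells on each plate.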
# RGS4 block valid – validation of RGS4 inhibitors. shares compounds with RGS4 inh. HEK293 M3R/RGS4, carbachol calcium Fluo-4 fluorescence; carbachol added at its EC20; 0 = buffer wells, 100 = carbachol control. calcium response, % at 10 µM. 65% of 1,700 active. AID 492999;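 active = duplicate-averaged calcium response above the buffer-only control mean plus 5 SD of those controls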;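 also: integrated fluorescence ratio F max minus min over baseline F0; higher response in RGS4-induced cells means RGS4 inhibition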
# RGS4 uninduced – counter-screen for RGS4 inhibitors: effect in non-induced cells | shares compounds with RGS4 inh | AID 493000 | 20% of 1,900 active | activity (percent), % at 10 µM | HEK293 M3R non-induced, carbachol calcium Fluo-4; submaximal (EC20) carbachol stimulus; buffer wells 0%, carbachol control wells 100%; call rule not given here;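 also: RGS4 induction absent so cells express M3R without RGS4; higher means more calcium signal and flags a non-specific hit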
# M3R basal Ca ctr – signal in non-induced cells without carbachol, RGS4 inhibitor counter-screen. 22% of 1,900 active. calcium response (agonist-mode artifact), % at 10 µM. shares compounds with RGS4 inh. AID 493001. HEK293 M3R/RGS4 non-induced, Fluo-4 calcium, no carbachol; normalised: buffer wells 0%, carbachol wells 100%;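 active = duplicate-averaged calcium rise in uninduced cells above buffer wells' mean plus 5 SD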
# * = called active by the depositor; i = inactive; . = no result given.
SMILES,MrgX1 allo act,RGS4 inh,RGS4 act,MrgX1 antag,MrgX1 ag,RGS4 block valid,RGS4 uninduced,M3R basal Ca ctr
CC(=O)C1=C(S(=O)(=O)c2ccc(C)cc2)CS(=O)(=O)C1,.,25.5*,i,.,.,39.5%*,i,i
Cc1ccc(NC(=S)N/N=C/c2c(C)[nH]c3ccccc23)cc1,i,4.93*,i,i,i,6.5%*,i,12.0%*
Nc1nnnn1CC(=O)N/N=C/c1ccccn1,i,i,i,i,i,.,.,.
O=C(c1ccc([N+](=O)[O-])cc1)N1CCSC1c1ccccc1 (stereo not drawn),i,i,i,i,i,.,.,.
CC(=O)Nc1ccc(C(=O)NNC(=O)C2C3CCCCC32)cc1 (stereo not drawn),i,i,i,i,i,.,.,.
COCc1cc(N2CCOCC2)nc(-c2ccccc2)n1,i,i,i,i,i,.,.,.
O=C(/C=C/c1cccc(Cl)c1)c1ccc([N+](=O)[O-])o1,i,13.7*,i,i,i,17.5%*,33.5%*,7.0%*
COc1ccc(-c2nn(-c3ccccc3)cc2/C=N/O)cc1,i,i,i,i,i,.,.,.
Cc1ccc(NS(=O)(=O)c2c(C(=O)N3CCCCCC3)c(C)n(C)c2C)cc1C,i,i,i,i,i,.,.,.
CC(Oc1ccc(Br)cc1)C(=O)N(C)CC(=O)Nc1ccc(N2CCOCC2)cc1 (stereo not drawn),i,i,i,i,i,.,.,.
CC(C)(C)c1cc(N2CCOCC2)n2ncc(-c3ccc(Cl)cc3)c2n1,i,11.5*,i,i,i,27.0%*,47.0%*,i
COc1cc(C2(c3ccc(O)c(OC)c3)C(=O)N(C)c3ccc(Br)cc32)ccc1O,i,5.71*,i,i,i,12.0%*,i,i
O=C1c2cccc3cc([N+](=O)[O-])cc(c23)C(=O)N1c1ccccc1O,i,5.13*,i,i,i,14.0%*,i,i
Cc1cc2ccccc2n1CCNC(=O)C1CCCC1,i,i,i,i,i,.,.,.
Cc1cc(C)c(S(=O)(=O)NCCCn2ccnc2)cc1C,i,i,i,i,i,.,.,.
O=c1[nH]c(NCCO)nc2c1C1(CCCC1)Cc1ccccc1-2,i,8.4*,i,i,i,43.0%*,70.0%*,22.5%*
CCn1c(C(=O)OC)cc2c1ccn2-c1ccc(F)cc1,i,i,i,i,i,.,i,i
COc1ccccc1/C=C/C=N/n1c(-c2cc(-c3ccccc3)n[nH]2)n[nH]c1=S,i,7.71*,i,i,i,45.0%*,36.0%*,i
O=[N+]([O-])c1cccc(N(CC2CO2)S(=O)(=O)c2ccccc2)c1 (stereo not drawn),i,i,i,i,i,.,.,.
COc1ccc(OC)c(S(=O)(=O)N2CCC(C(=O)N3CCCC3)CC2)c1,i,i,i,i,i,.,.,.
O=C1Nc2ccccc2/C1=N/N=C/c1cccc(O)c1,i,8.95*,i,i,i,19.5%*,47.0%*,i
O=C(C1CCC1)N1CCN(c2ccnc3cc(Cl)ccc23)CC1,i,i,i,i,i,.,.,.
CCn1c(-c2csc3c2CCC(C)C3)n[nH]c1=S (stereo not drawn),i,i,i,i,i,.,.,.
CC(=O)N1CCN(C(=O)CSc2nnc(C)n2-c2ccccc2)CC1,i,i,i,i,i,.,.,.
COc1ccc(C2CC(C)=C(C#N)S(=O)(=O)C2C#N)cc1 (stereo not drawn),i,i,i,i,i,.,.,.
SMILES,MrgX1 allo act,RGS4 inh,RGS4 act,MrgX1 antag,MrgX1 ag,RGS4 block valid,RGS4 uninduced,M3R basal Ca ctr
CN(C)c1ccc(C(CNS(=O)(=O)c2ccc3ccccc3c2)N2CCOCC2)cc1 (stereo not drawn),i,5.18*,i,i,i,5.0%*,i,i
NC(=O)CC(NC(=O)Cc1ccc(Br)cc1)c1ccc(NC2CCC2)c([N+](=O)[O-])c1 (stereo not drawn),i,i,i,i,i,.,i,i
O=C(NCc1ccco1)C1CCCN1C(=O)Nc1ccccc1 (stereo not drawn),i,i,i,i,i,.,.,.
COCCCn1c(SCC(=O)OC2CCCCC2)nnc1-c1ccco1,i,i,i,i,i,.,.,.
c1ccc2c(N3CCCCC3)nc(N3CCCC3)nc2c1,i,i,i,i,i,.,.,.
COc1ccc(CNC(=O)CNC(=O)c2ccc(C(C)(C)C)cc2)cc1OC,i,i,i,i,i,.,.,.
Cc1cc(N)n2nc(C)c(-c3ccc(Cl)cc3)c2n1,i,7.77*,i,i,i,10.5%*,i,i
COC(=O)c1ccc([C@H]2C=C(C(=O)O)O[C@@H](OCc3ccc(CO)cc3)C2)cc1,i,i,i,i,i,.,.,.
O=C(NCc1cccc(Cl)c1)c1ccc(S(=O)(=O)Nc2cccc(C(F)(F)F)c2)cc1,i,i,i,i,i,i,i,i
NC(=O)NC1CCCc2c1[nH]c1ccc(Cl)cc21 (stereo not drawn),i,5.35*,i,i,i,8.5%*,i,i
Brc1ccc(C2Nc3cccc4cccc(c34)N2)o1,i,5.15*,i,i,i,i,i,i
CC(C)c1[nH]nc2c1C(c1cccnc1)C(C#N)=C(N)O2 (stereo not drawn),i,i,i,i,i,.,.,.
NS(=O)(=O)c1cnccc1NCCc1ccccc1,i,i,i,i,i,.,.,.
Cc1noc(NS(=O)(=O)c2ccc(N/C=C\C(=O)c3ccccc3)cc2)c1C,i,i,i,i,i,.,i,i
COC(=O)CSc1[nH]c2ccccc2c1[N+](=O)[O-],i,15.7*,i,i,i,44.5%*,i,i
Cc1[nH]c2ccc(Br)cc2c(=O)c1CN1CCCCCC1,i,i,i,i,i,.,.,.
Cc1nc(Nc2nc3ccccc3o2)nc(C)c1C(=O)Nc1ccc(F)cc1,i,4.72*,i,i,i,7.0%*,i,i
